Fewer inactive variants are shown than the library holds.

The labels stand for the following.
B1: tRNA (parent)
chain: GUUCCGUUGGCGUAAUGGUAACGCGUCUCCCUCCUAAGGAGAAGACUGCGGGUUCGAGUCCCGUACGGAACG

In the data set the parent is B1. As to the kind of experiment: yeast fitness relative to wild type (ratio to wild type); higher = fitter; tRNA-Arg(CCU), competitive growth, 37 C, YPD. An outline of the steps: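 The tRNA-Arg(CCU) gene variants were made by chemical synthesis with a 3% per-site mutation rate at 69 sites and inserted at the native genomic locus of Saccharomyces cerevisiae. After pooling, the strains were competed in YPD at 37°C for 24 hours in six parallel replicates. Gene amplicons from the start population and each end population were read by 100-nucleotide paired-end sequencing, and Darwinian fitness relative to wild type was taken from genotype frequency changes. Genotypes needed ≥ 100 starting reads, and estimates < 0.5 were set to 0.5.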
Turning to GUUCCGUUGGCGUAAUGGUAACGCGUCUCCCACCUAAGGAGAUGACUGCGGGUUCGAGUCCCGUACGGAACG [U32A A43U], the yeast fitness was determined as 0.879.

Take GUUCCGUUGGCGUAAUGGUAACGCGUCUCCCUCCUAAAGAGAAGACUGCAGGUUCGAGUCCCGUACGGAACG [G38A G50A]: the yeast fitness is 0.859.

With GUUCCGUUGGCGUAAUGGUAACGAGUCUCCUUCCUAAGGAGCAGACUGCGGGUUCGAGUCCCGAACGGAACG [C24A C31U A42C U64A], the yeast fitness was at most 0.5.

GAUCCGUUGGCGUAAUGGUAACGCGUAUCCCUCCUAAGGAGAAGACUGCGGGUUCGAGUUCCGUACGGGACG [U2A C27A C60U A69G]: the yeast fitness is 0.514.

Regarding GUUCCGUUGGCGUAAUGGUAACGCGUCCCUCUCCUAAGGAGAAGCCUGCGGGUUCGAAUCCCGUACUGAACG [U28C C30U A45C G58A G67U], the yeast fitness was at most 0.5.

GUUCGGUUGGCAUAAUGGUAACGCGUCUCCCUCCUAAGGAGAAGACCGCGGGUUCGAGUCCAGUACGGAACG [C5G G12A U47C C62A]: the yeast fitness was at most 0.5.

With GUUCCGUUGGCGUAAUGGUAACGCGUCUCCCUCCUAAGGAGCAAACUGCGGGAUCGAGUCCCGUACGGAACG [A42C G44A U53A], the yeast fitness was at most 0.5.

Turning to GUUCGGUUGCCGUAAUGGUAACGCGUCUACCACCUAAGGAGAAGAGUGCGGGUUCGCGUCCCGUACGGAACG [C5G G10C C29A U32A C46G A57C], the yeast fitness is at most 0.5.

Consider GUGCCGUUGGGGAAAUGGUAACGCGUCUCGCUCCUAAGGAGAAGACUGCGGGUUCGAGUCCCGUAUGGUACG [U3G C11G U13A C30G C66U A69U], for which the yeast fitness is at most 0.5.

Regarding GUUCCGUUGGCGUAAUGGUAACGCGUCUCCCUCCUAAGGAGAAGACUGGGGGUUCGCGUCCCGUACGGAACG [C49G A57C], the yeast fitness amounted to 0.656.

Take GUUCCGUUGGCGUUAUGGUAACGCGUCUCCCUCGUAAGGAGAUGAAUGCGGGUUCGAGUCCUGUACGGCACG [A14U C34G A43U C46A C62U A69C]: the yeast fitness is at most 0.5.

Turning to GUUCCGUUGGCGUAAUGGUAACGCGUCUCCCUCCUAAGGAGAAGACUGCGGGCUCGCGUCCCGUAUGGAACG [U53C A57C C66U], the yeast fitness is at most 0.5.

For the variant GUUCAGUUGGCGUAAUGGUAACGCGUCUCCCUCCUAAGGUGAAGACUGCGGGUUCGAGUCCCGUACAGAACG [C5A A40U G67A], the yeast fitness is 0.659.

In the case of GUUCCGUUGGCGUUAUGGUAACGCGACUCUCUCCUAAGGAGAAGACUGCGGGUUCGAGUCCCGUACGGCACG [A14U U26A C30U A69C], the yeast fitness was at most 0.5.

On to GUUCCGUUGGCGUAAUGGCAAGGAGUCUCCCUCCUAAGCAGAAGUCUGCGGGUUCGAGUCCCGUACGGAACG [U19C C22G C24A G39C A45U], for which the yeast fitness was found to be 0.572.

Regarding GUUCCGUUGGCGUCAUGGUCACGCGUCUCCCUCCUAAGGAGGAAACCGCGGGUUCGAGUCCCGUACGGAACG [A14C A20C A42G G44A U47C], the yeast fitness is at most 0.5.

GUUCCGUUGGUGUAAUGGUAACGCGUCUCCCUCCUAAGGAGAAGACUGCGGGUUCGAGUGCCGUACAGAACG [C11U C60G G67A]: the yeast fitness was determined as 0.549.

For GUUACGUUGGAGUAAUGGUAACGCGUCUCCCUCCUAAGGAGAAGACUGCGGGUUCGAGUCUCGUACGGAACG [C4A C11A C61U], the yeast fitness is at most 0.5.

With GUUUCGUUGGCGUAAUGGUAACGCGUCUCCUUCCUAAGGAGAAGACUGCGGGUUCGAGUCUCGUACGCAACG [C4U C31U C61U G68C], the yeast fitness was at most 0.5.

As to GUUCCGUUGGCGUGAUGGUAACGGGUCUCCCUCCUCAGGAGAAGACUGCGGGUUCGAGUCCCGUACGGACCG [A14G C24G A36C A70C], the yeast fitness was at most 0.5.

GUUCCGUUGGCGUAAUGGUAACGCGUCUCCCUCCUAAGGAGAUGACUGCGGGUUAGAGUCCCGUACGCUACG [A43U C55A G68C A69U]: the yeast fitness was at most 0.5.

Turning to GGUCCGUUGGCGUAAUGGUAAUGGGUCUCCCUCCUAAGGAGAAGACUGCGGGUUCGAGUCCCGUACGGUACG [U2G C22U C24G A69U], the yeast fitness was determined as 0.501.

GUUCCGUUGGCGUAAUGGUAACGCGUCUCCCUCCUAAGGAAAAGACUGCGGGUUCGAGUCCCGUAGGGAACG [G41A C66G]: the yeast fitness is 0.625.

As for GUUCCGUUGGCGUAAUGGUAACGCGUCUCCCUCCUAAGGCGAAGACUGCGGGUCCGAGUCCCGUACGGAACG [A40C U54C], the yeast fitness is 0.963.

Take GUUCCGUUGGCGUAAUGAUAACGCGUCUCCCUCCUAAGGAGAAAACUGCGGGUUCGAGUCCCGUACGAAACG [G18A G44A G68A]: the yeast fitness was at most 0.5.

GUUUCGUUGGCGUAAUGGUAACGCGUCUGCCUCCUAAGGAGAAGACUGCGGGUUCGAGUCCCGUACGGAACG [C4U C29G]: the yeast fitness was 0.608.

With GCUCCGUUGGCGUAUUGGUAACGCGUCUCCCUCCUAGGGAGAAGACUGCGGGUUCGAGUCCCGUACGGAACG [U2C A15U A37G], the yeast fitness is at most 0.5.

As to GUUCAGUUGGCGUAUUGGUAUCGCGUCUCCCCCCUAAGGAGAAGACUGCGGGUUCGAGUCCCGUACGGAACG [C5A A15U A21U U32C], the yeast fitness is at most 0.5.

Consider GUUCCGUUGGCGUAAUGGUAACGCGUGUCCCUCCUGAGGAGAAGACUGCGGGUUCGAGUCCCGUACGGAUCG [C27G A36G A70U], for which the yeast fitness was at most 0.5.

For the variant GUUCCGUUGGCGUAAUGAUAACGUGUCUUCUUCCUAAGCAGAAGACUGCGGGUUCGAGUCCCGUACGGAACG [G18A C24U C29U C31U G39C], the yeast fitness was at most 0.5.

Consider GUUCCGUUGCCGUAAUGGUAAUGCGUCUCCCUCCUAAGGAGAAGACUGCGGGUUCGAGUCCCGUCCGGAACG [G10C C22U A65C], for which the yeast fitness was at most 0.5.

With GUUCCGUUGGCGUAAUGGUAACGCGUCUCCCUCCUACGGAGAAGACUGCGGGUUCGAGUCCCGGACGGAACG [A37C U64G], the yeast fitness is 0.684.

GUUCCGUUGGCGUAAUGGUAACGGGACUGCCACCUAAGGAGAAGACUGCGGGUUCGAGUCCCGUACGGAACG [C24G U26A C29G U32A]: the yeast fitness turned out to be 0.516.

For the variant GUUCCCUUGGGGUAUUGGUAACGCGUCUCCGUCCUAAGGAGAAGACUGCGGGUUCGAGUCGCGUACGGGACG [G6C C11G A15U C31G C61G A69G], the yeast fitness stood at 0.657.

On to GUUCCGUUGGCGUAAUGGUAACGCCUCUCCCUCCUAAGGAGAUGACUGCAGGUUCGAGUCCCGUACGAAACG [G25C A43U G50A G68A], for which the yeast fitness was at most 0.5.

As to GUUCCAUUGGCGUAGUGGUAACGCGUCUCACUCCUAAGGAGAAGACUGCGGGUUCGAGUCCCGUACAGAACG [G6A A15G C30A G67A], the yeast fitness is at most 0.5.

Take GUACCGUUGGCGUAAUGGUAAUGCGUCUCCCUCCUAAGGAGAAGACUGCGGGUUCGAGUCCCGUACGGAACG [U3A C22U]: the yeast fitness is 0.738.
